Measurements as given in ChEMBL document CHEMBL1134414, “Synthesis, antitumor cytotoxicity, and DNA-binding of novel N-5,2-di(omega-aminoalkyl)-2,6-dihydropyrazolo[3,4,5-kl]acridine-5-carboxamides” (J Med Chem, 2001).

The compounds below were run on Nucleic Acid (assay: Apparent equilibrium constant for binding to calf thymus DNA by competitive displacement fluorometric assay). Conditions: Bos taurus.
Assay type: functional

Row | Compound | K app
1 | O=C1c2c(O)ccc(O)c2C(=O)c2c(NCCNCCO)ccc(NCCNCCO)c21 | 3.41e+08 M⁻¹

What follows are compounds tested on HT-29 (assay: Concentration required to inhibit cell growth by 50% in vitro against Human colon adenocarcinoma cell line). Conditions: not given.
Assay type: functional, cell-based
Method in brief: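 HT29 cells seeded at 2.5×10^4 cells/mL and exposed to drug continuously for 144 h. Assays run in triplicate.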

Row | IC50 | Compound
2 | 600 nM | CN(C)CCCNC(=O)c1ccc2c3c(c4ccccc4nc13)NN2CCN(C)C
3 | 300 nM | CN(C)CCN1Nc2c3ccccc3nc3c(C(=O)NCCN)ccc1c23
4 | 560 nM | CN(C)CCN1Nc2c3ccccc3nc3c(C(=O)NCCNCCO)ccc1c23
5 | 600 nM | CN(C)CCNC(=O)c1ccc2c3c(c4cc(O)ccc4nc13)NN2CCN(C)C
6 | 910 nM | CN(C)CCNC(=O)c1ccc2c3c(c4cc(N)ccc4nc13)NN2CCN(C)C
7 | 2300 nM | CN(C)CCCNC(=O)c1ccc2c3c(c4ccccc4nc13)NN2CCCN(C)C
8 | 210 nM | CN(C)CCNC(=O)c1ccc2c3c(c4ccccc4nc13)NN2CCN(C)C
9 | 250 nM | CN(C)CCCN1Nc2c3ccccc3nc3c(C(=O)NCCN(C)C)ccc1c23
10 | 1800 nM | CN(C)CCCN1Nc2c3cc(O)ccc3nc3c(C(=O)NCCN(C)C)ccc1c23
11 | 410 nM | CCN(CC)CCNC(=O)c1ccc2c3c(c4ccccc4nc13)NN2CCN(CC)CC

Second part, the compound before the results:

Row | Compound | IC50
12 | CN(C)CCNC(=O)c1ccc2c3c(c4cc([N+](=O)[O-])ccc4nc13)NN2CCN1CCCCC1 | 31 nM
13 | O=C(NCCN1CCCCC1)c1ccc2c3c(c4ccccc4nc13)NN2CCN1CCCCC1 | 450 nM
14 | COc1ccc2c(c1)-c1nn(CCN(C)C)c3ccc(C(=O)NCCN(C)C)c(c13)N2 | 120 nM
15 | CN(C)CCNC(=O)c1ccc2c3c(c4cc(O)ccc4nc13)NN2CCN1CCCC1 | 910 nM
16 | COc1ccc2c(c1)-c1nn(CCN3CCCCC3)c3ccc(C(=O)NCCN(C)C)c(c13)N2 | 260 nM
17 | O=C(NCCNCCO)c1ccc2c3c(c4ccccc4nc13)NN2CCN1CCCC1 | 1700 nM
18 | COc1ccc2c(c1)-c1nn(CCN3CCCC3)c3ccc(C(=O)NCCN(C)C)c(c13)N2 | 400 nM
19 | CN(C)CCNC(=O)c1ccc2c3c(c4ccccc4nc13)NN2CCN1CCCC1 | 190 nM
20 | CN(C)CCNC(=O)c1ccc2c3c(c4cc([N+](=O)[O-])ccc4nc13)NN2CCN(C)C | 3.9 nM
21 | CN(C)CCNC(=O)c1ccc2c3c(c4cc(O)ccc4nc13)NN2CCN1CCCCC1 | 630 nM
22 | CN(C)CCNC(=O)c1ccc2c3c(c4ccccc4nc13)NN2CCN1CCCCC1 | 210 nM
23 | CN(C)CCNC(=O)c1ccc2c3c(c4cc([N+](=O)[O-])ccc4nc13)NN2CCN1CCCC1 | 360 nM
24 | CN(C)CCNC(=O)c1ccc2c3c(c4cc(N)ccc4nc13)NN2CCN1CCCCC1 | 170 nM
25 | COc1ccc2c(c1)-c1nn(CCCN(C)C)c3ccc(C(=O)NCCN(C)C)c(c13)N2 | 490 nM
26 | O=C(NCCNCCO)c1ccc2c3c(c4ccccc4nc13)NN2CCN1CCCCC1 | 560 nM
